Published values gathered from unrelated publications.
Each line is one published result; the experiments were not run side by side.

SMILES	target or system	assay	test system	setting	quantity	result
CCn1cc(-c2ccccn2)c(=O)c2cc(F)c(N3CCC(C)CC3)cc21	Plasmodium falciparum	parasite growth	3D7	72 h, blood stage	EC50	> 10000 nM
CN1CCN(c2ccnc(Nc3ccc4c(Nc5ccc(OCc6cccc(F)c6)c(Cl)c5)ccnc4c3)n2)CC1	Plasmodium falciparum	parasite growth	D6	drug-resistant strain, blood stage	EC50	25 nM
CCOC(=O)c1cn(CC)c2cc(N3CCC(C)CC3)c(F)cc2c1=O	Plasmodium falciparum	parasite growth	3D7	72 h, blood stage	EC50	28 nM
COc1ccc(Nc2ccnc3cc(-c4cn[nH]c4)ccc23)cc1Cl	Plasmodium falciparum	parasite growth	D6	drug-resistant strain, blood stage	EC50	250 nM
O=C1Nc2ccccc2C(=O)CCc2ccc(O)cc21	L6	cell growth or viability	–	–	IC50	200 µM
CCn1cc(-c2nc(C)no2)c(=O)c2cc(F)c(N3CCC(C)CC3)cc21	Plasmodium falciparum	parasite growth	3D7	72 h, blood stage	EC50	19 nM
O=C1Nc2ccccc2C(=O)CCc2ccccc21	L6	cell growth or viability	–	–	IC50	53 µM
CC(=O)Nc1cccc(-n2c(=O)n(C3CC3)c(=O)c3c(Nc4ccc(I)cc4F)n(C)c(=O)c(C)c32)c1	SW1417	cell growth or viability, resazurin	–	1.56 nM, 72 h	viability	80.5%
CS(=O)(=O)c1ccc2c(c1)C(=O)CCc1ccccc1C(=O)N2	L6	cell growth or viability	–	–	IC50	> 300 µM
CN1CCN(S(=O)(=O)c2ccc(-c3ccc4c(Nc5ccc(C(F)(F)F)nc5)ccnc4c3)cc2)CC1	Plasmodium falciparum	parasite growth	D6	drug-resistant strain, blood stage	EC50	160 nM
